Results as given in ChEMBL document CHEMBL1144244, “Synthesis and biological activity of enantiomeric pairs of 5-[(E)-cycloalk-2-enylidenemethyl]thiolactomycin congeners” (Bioorg Med Chem Lett, 2008).
Values after ≈ are worked out from the molar mass of the structure shown.

Key:
[1] = Inhibition of fatty acid synthase type 1 in human HepG2 cells assessed as [1-14C]acetate incorporation into cellular fatty acid; assay type: cell-based
[2] = tested on: Haemophilus influenzae; assay: Antibacterial activity against Haemophilus influenzae IID983 by agar dilution method; assay type: functional
Procedure, shortened: (§1)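 MICs determined by agar dilution following CLSI guideline M7-A6 (2003).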

[3] = tested on: Staphylococcus aureus; assay: Antibacterial activity against Staphylococcus aureus Smith by agar dilution method; assay type: functional; procedure, shortened: as §1
[4] = tested on: Moraxella catarrhalis; assay: Antibacterial activity against Moraxella catarrhalis ATCC 25238 by agar dilution method; assay type: functional; procedure, shortened: as §1

**Q.** With `CC1=C(O)[C@](C)(/C=C2/C=C\CCCCC2)SC1=O` as the compound, how does the IC50 [1] read?
**A.** 0.0116 µg/mL (≈ 0.0439 µM)

**Q.** What about the MIC [2] of the same compound?
**A.** > 128 µg/mL

**Q.** What about the MIC [3] of the same compound?
**A.** > 128 µg/mL

**Q.** And the MIC [4]?
**A.** 64 µg/mL (≈ 242 µM)

**Q.** With `C=C/C(C)=C/[C@]1(C)SC(=O)C=C1O` as the compound, how does the IC50 [1] read?
**A.** 0.019 µg/mL (≈ 0.0968 µM)

**Q.** And the MIC [3]?
**A.** > 128 µg/mL

**Q.** What about the MIC [4] of the same compound?
**A.** > 128 µg/mL

**Q.** Which results are given for `CC1=C(O)[C@](C)(/C=C2/C=CCCC2)SC1=O`?
**A.** IC50 [1]: > 0.08 µg/mL; MIC [2]: > 64 µg/mL; MIC [3]: > 64 µg/mL; MIC [4]: > 64 µg/mL

**Q.** Which results are given for `C=C/C(C)=C/[C@@]1(C)SC(=O)C=C1O`?
**A.** IC50 [1]: > 0.08 µg/mL; MIC [2]: 32 µg/mL (≈ 163 µM); MIC [3]: > 128 µg/mL; MIC [4]: 16 µg/mL (≈ 81.5 µM)

**Q.** With `C=C1C(=O)OC(CCCCCCCC)C1C(=O)O` (stereo unspecified) as the compound, how does the IC50 [1] read?
**A.** 0.0074 µg/mL (≈ 0.0291 µM)

**Q.** Which IC50 [1] does the source give for `C[C@@]1(/C=C2/C=C\CCCCC2)SC(=O)C=C1O` here?
**A.** 0.0246 µg/mL (≈ 0.0983 µM)

**Q.** What about the MIC [2] of the same compound?
**A.** > 128 µg/mL

**Q.** And the MIC [3]?
**A.** > 128 µg/mL

**Q.** What about the MIC [4] of the same compound?
**A.** 64 µg/mL (≈ 256 µM)

**Q.** With `C[C@]1(/C=C2/C=CCCCC2)SC(=O)C=C1O` as the compound, how does the IC50 [1] read?
**A.** 0.0133 µg/mL (≈ 0.0563 µM)

**Q.** What about the MIC [2] of the same compound?
**A.** > 64 µg/mL

**Q.** What about the MIC [3] of the same compound?
**A.** > 64 µg/mL

**Q.** And the MIC [4]?
**A.** > 64 µg/mL

**Q.** With `CC1=C(O)[C@@](C)(/C=C2/C=C\CCCCC2)SC1=O` as the compound, how does the IC50 [1] read?
**A.** 0.0418 µg/mL (≈ 0.158 µM)

**Q.** What about the MIC [2] of the same compound?
**A.** > 128 µg/mL

**Q.** What about the MIC [3] of the same compound?
**A.** > 128 µg/mL

**Q.** And the MIC [4]?
**A.** 64 µg/mL (≈ 242 µM)

**Q.** With `C[C@]1(/C=C2/C=C\CCCCC2)SC(=O)C=C1O` as the compound, how does the IC50 [1] read?
**A.** 0.0195 µg/mL (≈ 0.0779 µM)

**Q.** And the MIC [2]?
**A.** > 128 µg/mL

**Q.** And the MIC [3]?
**A.** > 128 µg/mL

**Q.** And the MIC [4]?
**A.** 128 µg/mL (≈ 511 µM)

**Q.** With `CC1=C(O)[C@@](C)(/C=C2/C=CCCC2)SC1=O` as the compound, how does the IC50 [1] read?
**A.** > 0.08 µg/mL

**Q.** And the MIC [2]?
**A.** > 64 µg/mL

**Q.** What about the MIC [3] of the same compound?
**A.** > 64 µg/mL

**Q.** What about the MIC [4] of the same compound?
**A.** > 64 µg/mL

**Q.** Which results are given for `C=C/C(C)=C/[C@@]1(C)SC(=O)C(C)=C1O` [THIOLACTOMYCIN]?
**A.** IC50 [1]: > 0.08 µg/mL; MIC [2]: 2 µg/mL (≈ 9.51 µM); MIC [3]: 128 µg/mL (≈ 609 µM); MIC [4]: 0.25 µg/mL (≈ 1.19 µM)

**Q.** What does the source list for `C[C@@]1(/C=C2/C=CCCCC2)SC(=O)C=C1O`?
**A.** IC50 [1]: 0.0226 µg/mL (≈ 0.0956 µM); MIC [2]: > 64 µg/mL; MIC [3]: > 64 µg/mL; MIC [4]: > 64 µg/mL

**Q.** For `CC1=C(O)[C@@](C)(/C=C2/C=CCCCC2)SC1=O`, which IC50 [1] is on record?
**A.** 0.0254 µg/mL (≈ 0.101 µM)

**Q.** What about the MIC [2] of the same compound?
**A.** > 64 µg/mL

**Q.** And the MIC [3]?
**A.** > 64 µg/mL

**Q.** And the MIC [4]?
**A.** > 64 µg/mL

**Q.** With `O=C(O)c1cn(C2CC2)c2cc(N3CCNCC3)c(F)cc2c1=O` [CIPROFLOXACIN] as the compound, how does the MIC [2] read?
**A.** 0.008 µg/mL (≈ 0.0241 µM)

**Q.** And the MIC [3]?
**A.** 0.063 µg/mL (≈ 0.19 µM)

**Q.** What about the MIC [4] of the same compound?
**A.** 0.031 µg/mL (≈ 0.0936 µM)

**Q.** Which results are given for `C[C@]1(/C=C2/C=CCCC2)SC(=O)C=C1O`?
**A.** IC50 [1]: 0.057 µg/mL (≈ 0.256 µM); MIC [2]: > 64 µg/mL; MIC [3]: > 64 µg/mL; MIC [4]: > 64 µg/mL

**Q.** Which IC50 [1] does the source give for `C=C/C(C)=C/[C@]1(C)SC(=O)C(C)=C1O` here?
**A.** 0.0437 µg/mL (≈ 0.208 µM)

**Q.** What about the MIC [3] of the same compound?
**A.** > 128 µg/mL

**Q.** And the MIC [4]?
**A.** > 128 µg/mL

**Q.** With `C[C@@]1(/C=C2/C=CCCC2)SC(=O)C=C1O` as the compound, how does the IC50 [1] read?
**A.** 0.0189 µg/mL (≈ 0.085 µM)

**Q.** And the MIC [2]?
**A.** > 64 µg/mL

**Q.** And the MIC [3]?
**A.** > 64 µg/mL

**Q.** What about the MIC [4] of the same compound?
**A.** > 64 µg/mL

**Q.** What does the source list for `CC1=C(O)[C@](C)(/C=C2/C=CCCCC2)SC1=O`?
**A.** IC50 [1]: 0.0149 µg/mL (≈ 0.0595 µM); MIC [2]: > 64 µg/mL; MIC [3]: > 64 µg/mL; MIC [4]: > 64 µg/mL
